Laboratory results reported in ChEMBL document CHEMBL4382192, “Discovery of a potent dual ALK and EGFR T790M inhibitor” (Eur J Med Chem, 2017).

What was measured:
[1] = target: Dual specificity mitogen-activated protein kinase kinase 7 (Homo sapiens) (UniProt O14733); assay: Binding affinity to wild-type human full length MKK7 (M1 to R419 residues) expressed in mammalian expression system assessed as residual binding level at 1 uM by Kinomescan method relative to control
Method in brief: (§1)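 Single-point kinome-wide KINOMEscan binding panel, test compound at 1 μM, run by the provider's standard protocol.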

[2] = target: NT-3 growth factor receptor (Homo sapiens) (UniProt Q16288); assay: Binding affinity to wild-type human partial length TRKC (Q531 to G825 residues) expressed in mammalian expression system assessed as residual binding level at 1 uM by Kinomescan method relative to control
[3] = target: Serine/threonine-protein kinase PAK 4 (Homo sapiens) (UniProt O96013); assay: Binding affinity to wild-type human partial length PAK4 (Q144 to R438 residues) expressed in bacterial expression system assessed as residual binding level at 1 uM by Kinomescan method relative to control
[4] = Cmax in mouse at 2 mg/kg, iv; format: ADME, organism-based; design: dose 2 mg/kg, route intravenous; conditions: in vivo
[5] = target: Mitogen-activated protein kinase 13 (Homo sapiens) (UniProt O15264); assay: Binding affinity to wild-type human full length p38-delta (M1 to L365 residues) expressed in bacterial expression system assessed as residual binding level at 1 uM by Kinomescan method relative to control
[6] = AUClast in mouse at 10 mg/kg, po; format: ADME, organism-based; design: dose 10 mg/kg, time 0 - last, route oral; conditions: in vivo
[7] = target: Dual specificity protein kinase TTK (Homo sapiens) (UniProt P33981); assay: Binding affinity to wild-type human partial length TTK (N505 to V798 residues) expressed in bacterial expression system assessed as residual binding level at 1 uM by Kinomescan method relative to control
[8] = target: Serine/threonine-protein kinase Nek5 (Homo sapiens) (UniProt Q6P3R8); assay: Binding affinity to wild-type human partial length NEK5 (M1 to M279 residues) expressed in bacterial expression system assessed as residual binding level at 1 uM by Kinomescan method relative to control
[9] = target: BDNF/NT-3 growth factors receptor (Homo sapiens) (UniProt Q16620); assay: Binding affinity to wild-type human partial length TRKB (Q547 to G838 residues) expressed in mammalian expression system assessed as residual binding level at 1 uM by Kinomescan method relative to control
[10] = target: Serine/threonine-protein kinase/endoribonuclease IRE1 (Homo sapiens) (UniProt O75460); assay: Binding affinity to wild-type human partial length ERN1 (S551 to E852 residues) expressed in mammalian expression system assessed as residual binding level at 1 uM by Kinomescan method relative to control
[11] = target: Mitogen-activated protein kinase kinase kinase kinase 4 (Homo sapiens) (UniProt O95819); assay: Binding affinity to wild-type human partial length MAP4K4 (M1 to R310 residues) expressed in bacterial expression system assessed as residual binding level at 1 uM by Kinomescan method relative to control
[12] = target: Tyrosine-protein kinase Tec (Homo sapiens) (UniProt P42680); assay: Binding affinity to wild-type human partial length TEC (L341 to D620 residues) expressed in bacterial expression system assessed as residual binding level at 1 uM by Kinomescan method relative to control
[13] = target: Mitogen-activated protein kinase 15 (Homo sapiens) (UniProt Q8TD08); assay: Binding affinity to wild-type human partial length ERK8 (M1 to P437 residues) expressed in bacterial expression system assessed as residual binding level at 1 uM by Kinomescan method relative to control
[14] = target: Tyrosine-protein kinase CSK (Homo sapiens) (UniProt P41240); assay: Binding affinity to wild-type human full length CSK (M1 to L450 residues) expressed in bacterial expression system assessed as residual binding level at 1 uM by Kinomescan method relative to control
[15] = target: Phosphorylase b kinase gamma catalytic chain, skeletal muscle/heart isoform (Homo sapiens) (UniProt Q16816); assay: Binding affinity to wild-type human full length PHKG1 (M1 to Y387 residues) expressed in bacterial expression system assessed as residual binding level at 1 uM by Kinomescan method relative to control; method in brief: as §1
[16] = target: Serine/threonine-protein kinase PAK 2 (Homo sapiens) (UniProt Q13177); assay: Binding affinity to wild-type human partial length PAK2 (P151 to R525 residues) expressed in bacterial expression system assessed as residual binding level at 1 uM by Kinomescan method relative to control
[17] = target: Fibroblast growth factor receptor 1 (Homo sapiens) (UniProt P11362); assay: Binding affinity to wild-type human partial length FGFR1 (P357 to V669 residues) expressed in bacterial expression system assessed as residual binding level at 1 uM by Kinomescan method relative to control
[18] = target: Vascular endothelial growth factor receptor 2 (Homo sapiens) (UniProt P35968); assay: Binding affinity to wild-type human partial length VEGFR2 (R787 to P1253 residues) expressed in mammalian expression system assessed as residual binding level at 1 uM by Kinomescan method relative to control
[19] = tested on: BaF3; assay: Antiproliferative activity against mouse BAF3 cells assessed as reduction in cell viability after 72 hrs by MTS assay; format: cell-based; conditions: BaF3, 72 h
[20] = target: Casein kinase I isoform epsilon (Homo sapiens) (UniProt P49674); assay: Binding affinity to wild-type human full length CSNK1E (M1 to K416 residues) expressed in bacterial expression system assessed as residual binding level at 1 uM by Kinomescan method relative to control
[21] = target: Serine/threonine-protein kinase 38 (Homo sapiens) (UniProt Q15208); assay: Binding affinity to wild-type human partial length NDR1 (N33 to E449 residues) expressed in mammalian expression system assessed as residual binding level at 1 uM by Kinomescan method relative to control
[22] = tested on: ALK tyrosine kinase receptor (Homo sapiens), Q9UM73 [C1156Y]; assay: Binding affinity to wild-type human partial length ALK C1156Y mutant (I1088 to E1409 residues) expressed in mammalian expression system assessed as residual binding level at 1 uM by Kinomescan method relative to control
[23] = target: Serine/threonine-protein kinase DCLK1 (Homo sapiens) (UniProt O15075); assay: Binding affinity to wild-type human partial length DCAMKL1 (L270 to A662 residues) expressed in mammalian expression system assessed as residual binding level at 1 uM by Kinomescan method relative to control
[24] = target: Rhodopsin kinase GRK7 (Homo sapiens) (UniProt Q8WTQ7); assay: Binding affinity to wild-type human full length GRK7 (M1 to L553 residues) expressed in mammalian expression system assessed as residual binding level at 1 uM by Kinomescan method relative to control; method in brief: as §1
[25] = target: Ribosomal protein S6 kinase alpha-6 (Homo sapiens) (UniProt Q9UK32); assay: Binding affinity to wild-type human partial length N-terminal RSK4 kinase domain 1 (M1 to E397 residues) expressed in mammalian expression system assessed as residual binding level at 1 uM by Kinomescan method relative to control
[26] = target: Myotonin-protein kinase (Homo sapiens) (UniProt Q09013); assay: Binding affinity to wild-type human partial length DMPK (V47 to V415 residues) expressed in bacterial expression system assessed as residual binding level at 1 uM by Kinomescan method relative to control

Sequence of Tyrosine-protein kinase Tec (Homo sapiens) (P42680 whole entry, the tested form may be a part): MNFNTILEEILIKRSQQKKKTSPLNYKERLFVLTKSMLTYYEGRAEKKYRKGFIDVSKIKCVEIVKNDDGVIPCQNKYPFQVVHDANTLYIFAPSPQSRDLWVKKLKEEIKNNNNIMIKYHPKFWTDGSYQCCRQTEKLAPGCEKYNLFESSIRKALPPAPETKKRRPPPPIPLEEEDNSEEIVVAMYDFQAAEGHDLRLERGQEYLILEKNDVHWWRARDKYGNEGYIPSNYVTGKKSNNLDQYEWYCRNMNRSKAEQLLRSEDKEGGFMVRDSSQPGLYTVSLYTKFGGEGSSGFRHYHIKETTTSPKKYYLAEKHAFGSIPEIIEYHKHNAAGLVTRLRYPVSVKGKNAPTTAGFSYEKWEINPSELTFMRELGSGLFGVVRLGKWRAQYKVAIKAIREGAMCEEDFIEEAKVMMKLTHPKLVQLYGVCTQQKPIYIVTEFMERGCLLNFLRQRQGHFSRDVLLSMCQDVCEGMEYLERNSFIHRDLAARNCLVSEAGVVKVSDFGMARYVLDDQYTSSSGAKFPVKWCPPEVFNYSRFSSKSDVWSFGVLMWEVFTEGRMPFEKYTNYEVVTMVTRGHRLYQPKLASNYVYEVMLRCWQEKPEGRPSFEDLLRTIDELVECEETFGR
Sequence of Serine/threonine-protein kinase/endoribonuclease IRE1 (Homo sapiens) (O75460 19-977 limits assumed): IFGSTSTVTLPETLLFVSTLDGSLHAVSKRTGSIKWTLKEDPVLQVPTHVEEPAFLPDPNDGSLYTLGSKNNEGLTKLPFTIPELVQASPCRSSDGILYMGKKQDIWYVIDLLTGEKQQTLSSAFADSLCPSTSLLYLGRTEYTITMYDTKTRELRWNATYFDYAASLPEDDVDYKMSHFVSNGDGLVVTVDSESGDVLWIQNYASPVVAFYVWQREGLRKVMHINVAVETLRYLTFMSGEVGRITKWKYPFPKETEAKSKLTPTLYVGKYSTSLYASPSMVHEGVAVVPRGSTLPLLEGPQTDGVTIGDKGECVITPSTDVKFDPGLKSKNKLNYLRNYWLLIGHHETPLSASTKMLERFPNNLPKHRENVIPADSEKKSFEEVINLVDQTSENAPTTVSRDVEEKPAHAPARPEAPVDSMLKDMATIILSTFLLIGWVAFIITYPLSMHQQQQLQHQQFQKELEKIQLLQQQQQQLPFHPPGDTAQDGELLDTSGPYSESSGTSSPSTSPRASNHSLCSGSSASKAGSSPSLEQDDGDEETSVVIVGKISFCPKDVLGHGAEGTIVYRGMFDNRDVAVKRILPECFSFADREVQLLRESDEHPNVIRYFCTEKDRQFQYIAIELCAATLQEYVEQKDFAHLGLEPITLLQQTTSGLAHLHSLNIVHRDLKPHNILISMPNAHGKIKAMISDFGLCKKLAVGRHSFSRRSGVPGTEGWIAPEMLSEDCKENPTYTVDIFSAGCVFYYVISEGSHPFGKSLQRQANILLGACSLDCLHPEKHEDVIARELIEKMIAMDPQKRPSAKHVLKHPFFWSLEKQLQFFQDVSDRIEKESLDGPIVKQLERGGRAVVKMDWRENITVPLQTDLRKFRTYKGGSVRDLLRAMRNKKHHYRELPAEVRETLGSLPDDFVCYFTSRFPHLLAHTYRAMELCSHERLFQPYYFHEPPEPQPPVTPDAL
Sequence of Serine/threonine-protein kinase PAK 4 (Homo sapiens) (O96013 whole entry, looked up, the tested form may be a part): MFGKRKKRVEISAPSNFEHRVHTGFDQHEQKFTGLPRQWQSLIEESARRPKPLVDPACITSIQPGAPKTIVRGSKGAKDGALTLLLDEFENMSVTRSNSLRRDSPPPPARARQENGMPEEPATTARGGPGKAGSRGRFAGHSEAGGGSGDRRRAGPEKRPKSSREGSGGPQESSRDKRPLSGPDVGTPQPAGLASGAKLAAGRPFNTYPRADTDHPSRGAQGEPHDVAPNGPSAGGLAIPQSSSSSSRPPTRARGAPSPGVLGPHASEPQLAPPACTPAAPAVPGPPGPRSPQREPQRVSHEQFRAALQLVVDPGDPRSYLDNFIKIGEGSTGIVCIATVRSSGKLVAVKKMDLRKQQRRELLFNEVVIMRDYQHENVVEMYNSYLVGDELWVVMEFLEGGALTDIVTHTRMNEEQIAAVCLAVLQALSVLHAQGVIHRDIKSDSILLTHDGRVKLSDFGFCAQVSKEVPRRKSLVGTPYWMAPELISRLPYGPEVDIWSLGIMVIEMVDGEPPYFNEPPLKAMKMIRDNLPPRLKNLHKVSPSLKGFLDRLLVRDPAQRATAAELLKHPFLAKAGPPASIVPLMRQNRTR
Sequence of Mitogen-activated protein kinase kinase kinase kinase 4 (Homo sapiens) (O95819 2-1239 limits assumed): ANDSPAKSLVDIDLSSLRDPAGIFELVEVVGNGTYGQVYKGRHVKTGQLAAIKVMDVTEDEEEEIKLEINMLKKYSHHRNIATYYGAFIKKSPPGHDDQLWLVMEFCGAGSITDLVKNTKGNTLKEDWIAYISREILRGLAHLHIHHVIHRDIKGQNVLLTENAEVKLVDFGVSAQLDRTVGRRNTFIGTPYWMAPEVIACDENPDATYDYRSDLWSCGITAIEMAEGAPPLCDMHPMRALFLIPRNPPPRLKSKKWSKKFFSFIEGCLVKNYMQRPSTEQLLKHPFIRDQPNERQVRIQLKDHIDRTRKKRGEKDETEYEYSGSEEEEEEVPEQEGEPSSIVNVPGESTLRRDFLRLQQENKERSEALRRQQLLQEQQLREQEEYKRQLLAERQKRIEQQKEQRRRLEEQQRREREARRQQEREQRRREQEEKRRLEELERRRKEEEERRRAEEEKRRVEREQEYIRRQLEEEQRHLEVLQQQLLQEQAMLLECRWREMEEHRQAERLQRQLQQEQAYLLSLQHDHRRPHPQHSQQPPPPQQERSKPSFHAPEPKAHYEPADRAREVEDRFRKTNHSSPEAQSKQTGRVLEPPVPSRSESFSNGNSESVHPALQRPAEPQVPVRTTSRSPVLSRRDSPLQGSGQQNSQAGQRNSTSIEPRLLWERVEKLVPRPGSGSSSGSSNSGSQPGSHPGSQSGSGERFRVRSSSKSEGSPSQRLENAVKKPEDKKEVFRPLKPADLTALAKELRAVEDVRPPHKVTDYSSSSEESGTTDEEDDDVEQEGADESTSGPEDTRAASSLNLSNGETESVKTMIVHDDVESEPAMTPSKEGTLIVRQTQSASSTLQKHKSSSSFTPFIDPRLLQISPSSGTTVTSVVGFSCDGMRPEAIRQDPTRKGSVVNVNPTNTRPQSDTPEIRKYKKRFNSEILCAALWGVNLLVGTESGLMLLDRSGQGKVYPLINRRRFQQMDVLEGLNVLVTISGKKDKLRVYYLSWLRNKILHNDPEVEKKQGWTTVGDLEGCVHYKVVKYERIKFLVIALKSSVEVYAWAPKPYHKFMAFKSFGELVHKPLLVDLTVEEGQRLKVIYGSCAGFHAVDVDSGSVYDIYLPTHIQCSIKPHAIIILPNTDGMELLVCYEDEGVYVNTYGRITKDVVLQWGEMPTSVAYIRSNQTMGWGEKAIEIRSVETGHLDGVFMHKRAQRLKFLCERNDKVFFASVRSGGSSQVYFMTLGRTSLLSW
Sequence of Mitogen-activated protein kinase 13 (Homo sapiens) (O15264 whole entry, the tested form may be a part): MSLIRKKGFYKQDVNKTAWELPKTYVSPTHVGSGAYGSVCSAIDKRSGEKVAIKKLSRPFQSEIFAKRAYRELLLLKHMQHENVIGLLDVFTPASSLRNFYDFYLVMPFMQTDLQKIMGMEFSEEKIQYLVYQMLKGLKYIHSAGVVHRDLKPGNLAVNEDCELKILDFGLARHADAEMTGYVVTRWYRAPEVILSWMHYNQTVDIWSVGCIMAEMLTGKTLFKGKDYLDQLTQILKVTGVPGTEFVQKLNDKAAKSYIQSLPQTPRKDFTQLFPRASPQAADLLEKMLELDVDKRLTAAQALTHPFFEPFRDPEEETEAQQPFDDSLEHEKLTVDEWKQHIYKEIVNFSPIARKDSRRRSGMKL
Sequence of Fibroblast growth factor receptor 1 (Homo sapiens) (P11362 22-822 limits assumed): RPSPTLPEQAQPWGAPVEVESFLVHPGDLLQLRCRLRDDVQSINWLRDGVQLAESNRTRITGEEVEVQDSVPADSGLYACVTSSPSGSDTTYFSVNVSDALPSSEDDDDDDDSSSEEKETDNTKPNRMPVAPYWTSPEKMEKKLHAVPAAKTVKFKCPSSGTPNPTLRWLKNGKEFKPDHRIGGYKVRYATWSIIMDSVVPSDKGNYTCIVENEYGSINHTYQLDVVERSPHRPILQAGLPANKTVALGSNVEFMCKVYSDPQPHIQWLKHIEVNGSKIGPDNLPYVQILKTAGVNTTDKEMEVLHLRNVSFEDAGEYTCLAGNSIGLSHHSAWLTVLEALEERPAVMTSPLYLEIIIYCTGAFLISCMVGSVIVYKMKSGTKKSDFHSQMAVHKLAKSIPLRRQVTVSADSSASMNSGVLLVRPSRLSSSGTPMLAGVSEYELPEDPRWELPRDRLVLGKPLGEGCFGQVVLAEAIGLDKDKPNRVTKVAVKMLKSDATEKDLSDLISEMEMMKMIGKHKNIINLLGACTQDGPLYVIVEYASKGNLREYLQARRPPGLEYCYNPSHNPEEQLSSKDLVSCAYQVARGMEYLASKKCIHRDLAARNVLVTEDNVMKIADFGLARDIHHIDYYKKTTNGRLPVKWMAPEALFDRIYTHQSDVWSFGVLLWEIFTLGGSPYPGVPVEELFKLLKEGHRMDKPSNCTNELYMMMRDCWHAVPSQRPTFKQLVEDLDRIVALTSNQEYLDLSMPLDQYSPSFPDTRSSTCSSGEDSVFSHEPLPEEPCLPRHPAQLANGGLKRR
Sequence of Dual specificity mitogen-activated protein kinase kinase 7 (Homo sapiens) (O14733 whole entry, the tested form may be a part): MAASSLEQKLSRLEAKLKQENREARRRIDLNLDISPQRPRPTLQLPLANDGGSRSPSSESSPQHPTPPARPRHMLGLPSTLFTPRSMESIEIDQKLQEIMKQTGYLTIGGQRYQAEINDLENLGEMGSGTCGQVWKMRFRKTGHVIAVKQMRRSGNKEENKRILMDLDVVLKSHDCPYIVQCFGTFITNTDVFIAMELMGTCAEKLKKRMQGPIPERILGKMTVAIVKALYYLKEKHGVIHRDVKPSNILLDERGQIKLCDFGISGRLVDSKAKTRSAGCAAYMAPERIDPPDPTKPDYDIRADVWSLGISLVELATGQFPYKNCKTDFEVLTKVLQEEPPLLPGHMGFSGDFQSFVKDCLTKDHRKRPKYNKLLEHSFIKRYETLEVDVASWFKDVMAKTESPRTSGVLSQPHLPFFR

**Q.** With C=CC(=O)Nc1cc(Nc2ncc(Cl)c(Nc3ccccc3S(=O)(=O)C(C)C)n2)c(OC)cc1N(C)CCN(C)C as the molecule, how does the Activity [1] read?
**A.** 77%

**Q.** What about the Activity [2] of the same molecule?
**A.** 85%

**Q.** What about the Activity [3] of the same molecule?
**A.** 78%

**Q.** And the Cmax [4]?
**A.** 882 ng/mL

**Q.** And the Activity [5]?
**A.** 100%

**Q.** What about the AUC(0-t) [6] of the same molecule?
**A.** 1550 ng·h/mL

**Q.** And the Activity [7]?
**A.** 29%

**Q.** What about the Activity [8] of the same molecule?
**A.** 80%

**Q.** And the Activity [9]?
**A.** 30%

**Q.** And the Activity [10]?
**A.** 39%

**Q.** What about the Activity [11] of the same molecule?
**A.** 87%

**Q.** And the Activity [12]?
**A.** 1%

**Q.** What about the Activity [13] of the same molecule?
**A.** 73%

**Q.** What about the Activity [14] of the same molecule?
**A.** 69%

**Q.** And the Activity [15]?
**A.** 24%

**Q.** And the Activity [16]?
**A.** 62%

**Q.** And the Activity [17]?
**A.** 3.7%

**Q.** What about the Activity [18] of the same molecule?
**A.** 42%

**Q.** What about the EC50 [19] of the same molecule?
**A.** > 5 µM

**Q.** And the Activity [20]?
**A.** 100%

**Q.** What about the Activity [21] of the same molecule?
**A.** 56%

**Q.** What about the Activity [22] of the same molecule?
**A.** 0.2%

**Q.** What about the Activity [23] of the same molecule?
**A.** 14%

**Q.** And the Activity [24]?
**A.** 4.3%

**Q.** What about the Activity [25] of the same molecule?
**A.** 15%

**Q.** What about the Activity [26] of the same molecule?
**A.** 91%
